The record followed here is ChEMBL document CHEMBL2169814, “Structure-based design, synthesis, and characterization of dual hotspot small-molecule HIV-1 entry inhibitors” (J Med Chem, 2012).

Data set [1] is described as follows: Binding affinity to HIV-1 YU2 gp120 at 80 to 130 uM by VP-ITC analysis. Details: species or system Human immunodeficiency virus 1. Background: Isothermal titration calorimetry measures the heat released or taken up as one component is titrated into another.
Data set [2] relates to Human immunodeficiency virus 1. Nature of the data set: Antiviral activity against HIV-1 YU2 infected in canine Cf2Th-CCR5 cells assessed as activation of viral infectivity after 2 to 4 hrs by luminometer relative to NBD-556. Type of data set: functional, organism-based.
Data set [3] in a line: Inhibition of recombinant HIV-1 YU2 envelope glycoprotein-120 assessed as inhibition of viral entry in canine Cf2Th cells expressing CD4/CCR5 after 2 to 4 hrs by luciferase activity based luminescence assay. Type of data set: cell-based, Human immunodeficiency virus 1. The method, boiled down:
(§1)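 Single-round luciferase-encoding recombinant HIV-1 pseudotyped with wild-type or mutant YU2 Env, made in 293T cells and dosed by RT units. Cf2Th/CD4-CCR5 cells seeded 24 h before. […] Cells lysed by freeze-thaw; luciferase read by luminometer.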

The nature of data set [4]: Inhibition of ampotrophic murine leukemia virus envelope glycoprotein assessed as inhibition of viral entry in canine Cf2Th cells expressing human CD4 and CCR5 after 2 to 4 hrs by luciferase activity based luminescence assay.
Data set [5] relates to Human immunodeficiency virus 1. Briefly: Increase in binding of full length of HIV1 YU2 gp120 expressed into 17b in canine Cf2Th-CCR5 by SPR assay.
Data set [6] concerns Human immunodeficiency virus 1. Nature of the data set: Increase in binding of minimal core of HIV1 YU2 gp120 into 17b in canine Cf2Th-CCR5 by SPR assay. A general note: Surface plasmon resonance follows binding to a sensor surface in real time, without labels.
Data set [7] deals with Human immunodeficiency virus 1. Briefly: Antiviral activity against HIV-1 YU2 infected in canine Cf2Th-CCR5 cells assessed as activation of viral infectivity after 2 to 4 hrs by luminometer relative to JRC-I-191. Type of data set: functional, organism-based.
The subject of data set [8] is Human immunodeficiency virus 1. Briefly: Antiviral activity against HIV-1 clade C Env pseudovirus assessed as geometric mean titer for virus neutralization to infect human TZM-bl cells by luciferase assay. Type of data set: functional, organism-based. The method, boiled down: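 Env-pseudoviruses were made in 293T cells cotransfected with rev/env plasmid and the env-deficient pSGΔ3env backbone, then harvested at 2 days. Virus (MOI ~0.01–0.1) was preincubated 30 min at 37°C with serially diluted compound in medium containing 10% DMSO, in duplicate, then used to infect TZM-bl cells. Luciferase read-out; IC50 from a 5-parameter Hill fit; geometric mean across isolates.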

Data set [9] has as its system Human immunodeficiency virus 1. Briefly: Antiviral activity against HIV-1 clade B Env pseudovirus assessed as geometric mean titer for virus neutralization to infect human TZM-bl cells by luciferase assay. Type of data set: functional, organism-based. To be noted: Human immunodeficiency virus 1, clade B. The method, boiled down:
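Env-pseudoviruses made in 293T cells co-transfected with rev/env plasmid and env-deficient backbone (pSGΔ3env); supernatants harvested at 2 days, filtered. Virus (MOI ~0.01–0.1) preincubated 30 min at 37°C with serially diluted reagent (media with 10% DMSO), duplicate wells, then used to infect TZM-bl cells. Luciferase read-out; 5-parameter hill fit gives IC50/IC80; geometric mean titer across isolates.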

A short description of data set [10]: Cytotoxicity against canine Cf2Th-CD4-CCR5 assessed as cell viability at 1 to 100 uM after 48 hrs by luminometer. Type of data set: cell-based, Canis lupus familiaris. The settings on record: dog, thymocyte. The method, boiled down: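 Cf2Th/CD4-CCR5 cells were seeded at 6×10^3/well 24 h ahead and exposed to compound at 1–100 μM (DMSO at 2% as control) for 2–4 h at 37°C. Medium was then topped up and cells were incubated 48 h at 37°C. After 30 min at room temperature, CellTiter-Glo was added for 5–10 min, and luminescence was read for 5 s.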

Data set [11] relates to Human immunodeficiency virus 1. Briefly: Antiviral activity against HIV-1 YU2 infected in canine Cf2Th-CCR5 cells assessed as activation of viral infectivity after 2 to 4 hrs by luminometer relative to TS-II-224. In kind it is functional, organism-based.
For data set [12], the system named is Envelope glycoprotein gp160 (Human immunodeficiency virus type 1 group M subtype B (isolate HXB2)(HIV-1)), P04578 [S375W]. Briefly: Inhibition of recombinant HIV-1 YU2 envelope glycoprotein-120 S375W mutant assessed as inhibition of viral entry in canine Cf2Th cells expressing CD4/CCR5 after 2 to 4 hrs by luciferase activity based luminescence assay. In kind it is cell-based. To be noted: Human immunodeficiency virus 1. The method, boiled down:
as §1

Data set [13] can be described thus: Inhibition of recombinant HIV-1 KB9 envelope glycoprotein-120 assessed as inhibition of viral entry in canine Cf2Th cells expressing CD4/CCR5 after 2 to 4 hrs by luciferase activity based luminescence assay. In kind it is cell-based, Human immunodeficiency virus 1. A digest of the protocol:
(§2)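 Single-round luciferase-reporter viruses were made in 293T cells with Gag-Pol packaging and Env plasmids (A-MLV Env plus rev), then normalized by RT activity. […] Cf2Th/CD4-CCR5 or CD4-CXCR4 targets were exposed for 2–4 h, cultured 48 h, lysed by freeze-thaw, and luciferase was read.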

Data set [14] is described as follows: Inhibition of recombinant HIV-1 89.6 envelope glycoprotein-120 assessed as inhibition of viral entry in canine Cf2Th cells expressing CD4/CCR5 after 2 to 4 hrs by luciferase activity based luminescence assay. In kind it is cell-based, Human immunodeficiency virus 1. A digest of the protocol:
as §2

A short description of data set [15]: Inhibition of recombinant HIV-1 JRFL envelope glycoprotein-120 assessed as inhibition of viral entry in canine Cf2Th cells expressing CD4/CCR5 after 2 to 4 hrs by luciferase activity based luminescence assay. Type of data set: cell-based, Human immunodeficiency virus 1. A digest of the protocol: as §2
Data set [16] in a line: Inhibition of recombinant HIV-1 ADA envelope glycoprotein-120 assessed as inhibition of viral entry in canine Cf2Th cells expressing CD4/CCR5 after 2 to 4 hrs by luciferase activity based luminescence assay. In kind it is cell-based, Human immunodeficiency virus 1. A digest of the protocol: as §2
The nature of data set [17]: Inhibition of recombinant HIV-1 HXBc2 envelope glycoprotein-120 assessed as inhibition of viral entry in canine Cf2Th cells expressing CD4/CCR5 after 2 to 4 hrs by luciferase activity based luminescence assay. In kind it is cell-based, Human immunodeficiency virus 1. The method, boiled down: as §2

Active and inactive are the calls of the source. The calls are words filed in the database; no cut-off is given here. A value given as a limit tells only on which side of the number the result lay.

One may read the Kd as the constant that tells how readily two partners part at equilibrium. Lower therefore signals tighter binding. Usually IC50 stands for the concentration that gives 50% inhibition.

As for `CC1(C)CC(NC(=O)C(=O)Nc2ccc(Br)cc2)CC(C)(C)N1`, the Kd in [1] came to 2.2 µM. The outcome in data set [2] was Active. Besides, the IC50 in [3] and in data set [4] was greater than 100 µM in each case.
Regarding `CN1C(C)(C)CC(NC(=O)C(=O)Nc2ccc(Cl)c(F)c2)CC1(C)C`, the result in data set [5], in data set [6] and in data set [7] was Active. Moreover, the figures for the IC50 in [3] and in data set [4] were 48.8 µM and 93.4 µM, respectively.
For the compound `N=C(N)N[C@H]1Cc2ccccc2[C@@H]1NC(=O)C(=O)Nc1ccc(Cl)c(F)c1.O=CO`, the outcome in data set [5], in data set [6] and in [8] was Active. The IC50 was 7.9 µM in data set [9], 22.9 µM in [3] and greater than 100 µM in [4]. For the same compound, the Activity result in data set [10] was “Non-toxic”. Moreover, the Kd in [1] is 0.25 µM. In addition, the result in data set [11] and in data set [12] was inactive.
As to `N=C(N)N[C@@H]1Cc2ccccc2[C@H]1NC(=O)C(=O)Nc1ccc(Cl)c(F)c1`, the outcome in [5], in data set [6] and in [8] was Active. For the same compound, the IC50 was 8.9 µM in data set [9], 21.3 µM in data set [3] and greater than 100 µM in data set [4]. The affinity in data set [1], expressed as Kd, was 0.3 µM. Moreover, the result in [11] and in [12] was inactive.
Consider `CC1(C)CC(NC(=O)C(=O)Nc2ccc(Cl)cc2)CC(C)(C)N1`, for which the outcome in data set [8] was Active. In addition, the IC50 in data set [9] is 29.3 µM; in data set [3], greater than 100 µM; in data set [4], greater than 100 µM.
In the case of `N[C@@H]1Cc2ccccc2[C@H]1NC(=O)C(=O)Nc1ccc(Cl)c(F)c1`, the outcome in [5], in [6] and in [11] was Active. Also, the Kd in data set [1] was determined as 1.1 µM. Moreover, the IC50 in data set [13] worked out at 50 µM; in data set [14], 50 µM; in [15], 50 µM; in data set [16] it was 50 µM; in data set [17], 50 µM; in data set [3] it was 86.9 µM. Besides, in [4], the IC50 turned out to be 85.9 µM.
As to `N[C@H]1Cc2ccccc2[C@@H]1NC(=O)C(=O)Nc1ccc(Cl)c(F)c1`, the outcome in data set [5], in data set [6] and in data set [11] was Active. Further, the IC50 in data set [13] stood at 50 µM; in [14], 50 µM; in data set [15] it was 50 µM; in data set [16], 50 µM; in data set [17] it was 50 µM; in data set [3], 53.9 µM. In addition, the 50% inhibitory concentration (IC50) in [4] was found to be 56.9 µM.
As for `CC1(C)CC(NC(=O)C(=O)Nc2ccc(Cl)c(F)c2)CC(C)(C)N1`, the result in [2] was Active. In addition, the IC50 in data set [3] is 54.4 µM; in data set [4], greater than 100 µM.
